Experiments:
Cannabinoid receptor 2 [1] = biological target: T1, Cannabinoid receptor 2 (Homo sapiens, UniProt P34972); test: Displacement of [3H]CP-55940 from human CB2 receptor
Cannabinoid receptor 1 = Cannabinoid receptor 1 (Homo sapiens, UniProt P21554); test: Displacement of [3H]CP-55940 from human CB1 receptor
Cannabinoid receptor 2 [2] = biological target: T1, Cannabinoid receptor 2; test: Agonist activity at cloned human CB2 receptor in Sf9 cells assessed as stimulation of [35S]GTPgammaS binding assay; assay type: functional
Method in brief: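 Sf9 membranes carrying cloned human CB2, in 50 mM Hepes, 20 mM NaOH, 100 mM NaCl, 1 mM EDTA, 5 mM MgCl2, 0.1% BSA plus GDP, pH 7.4. 10-point dose–response with [35S]GTPγS (~130,000 dpm/well), 1 h, room temperature. Filtered and washed (Tris/MgCl2/NaCl pH 7.4, 4 °C), then scintillation counted.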

Cannabinoid receptor 2 [3] = biological target: T1, Cannabinoid receptor 2; test: Agonist activity at cloned human CB2 receptor in Sf9 cells assessed by [35S]GTPgammaS binding assay relative to delta9-THC; assay type: functional

Sequence of Cannabinoid receptor 1 (P21554 whole entry): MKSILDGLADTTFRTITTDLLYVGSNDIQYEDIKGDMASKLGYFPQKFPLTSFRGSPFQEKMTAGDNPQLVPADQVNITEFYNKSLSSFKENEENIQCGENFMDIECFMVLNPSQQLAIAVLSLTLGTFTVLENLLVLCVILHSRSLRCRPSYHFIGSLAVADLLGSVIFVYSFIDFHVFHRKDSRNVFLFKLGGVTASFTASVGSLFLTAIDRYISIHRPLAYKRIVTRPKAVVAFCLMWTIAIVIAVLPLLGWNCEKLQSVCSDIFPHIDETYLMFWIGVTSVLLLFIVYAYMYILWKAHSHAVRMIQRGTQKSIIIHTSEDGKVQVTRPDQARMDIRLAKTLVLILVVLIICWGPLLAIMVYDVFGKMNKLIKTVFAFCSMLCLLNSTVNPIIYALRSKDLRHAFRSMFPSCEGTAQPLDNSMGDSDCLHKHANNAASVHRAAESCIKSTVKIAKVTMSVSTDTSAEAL
T1 sequence (P34972 whole entry): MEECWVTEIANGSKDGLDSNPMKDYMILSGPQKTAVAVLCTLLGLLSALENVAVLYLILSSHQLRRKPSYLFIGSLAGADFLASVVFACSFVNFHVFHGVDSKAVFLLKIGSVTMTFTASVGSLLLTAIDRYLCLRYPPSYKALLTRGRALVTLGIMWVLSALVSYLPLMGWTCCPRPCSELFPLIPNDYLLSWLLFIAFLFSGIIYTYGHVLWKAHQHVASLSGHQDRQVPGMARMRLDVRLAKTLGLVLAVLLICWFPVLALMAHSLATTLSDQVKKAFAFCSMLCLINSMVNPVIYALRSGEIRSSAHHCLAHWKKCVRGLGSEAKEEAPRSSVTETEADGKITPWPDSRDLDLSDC

Row | Structure (SMILES) | Ki (Cannabinoid receptor 2 [1]) | Ki (Cannabinoid receptor 1) | EC50 (Cannabinoid receptor 2 [2]) | Emax (Cannabinoid receptor 2 [3])
1 | CCOc1ccc(Cc2nc3cc(C(=O)N(CC)CC)ccc3n2CC2CCNCC2)cc1 | 2920 nM | > 5000 nM |  | 
2 | CCOc1ccc(Cc2nc3cc(C(=O)N(CC)CC)ccc3n2Cc2ccccc2)cc1 | 12 nM | 4770 nM | 1.1 nM | 88%
3 | CCOc1ccc(Cc2nc3cc(C(=O)N(CC)CC)ccc3n2CC23CC4CC(CC(C4)C2)C3)cc1 | 2.8 nM | 406 nM | 1.3 nM | 81%
4 | CCN(CC)C(=O)c1ccc2c(c1)nc(Cc1ccc(Oc3ccccc3)cc1)n2CCC(C)C | 4.9 nM | 2400 nM | 3.2 nM | 66%
5 | CCOc1ccc(Cc2nc3cc(C(=O)N(CC)CC)ccc3n2Cc2ccccn2)cc1 | 39 nM | > 5000 nM | 25 nM | 77%
6 | CCN(CC)C(=O)c1ccc2c(c1)nc(Cc1ccc(OC(F)(F)F)cc1)n2CCC(C)C | 25 nM | > 5000 nM | 11 nM | 29%
7 | CCOc1ccc(Cc2nc3cc(NC)ccc3n2CC2CC2)cc1 | 4340 nM | > 5000 nM |  | 
8 | CCN(CC)C(=O)c1ccc2c(c1)nc(Cc1ccc(OCC3CC3)cc1)n2CCC(C)C | 53 nM | 4190 nM | 43 nM | 75%
9 | CCOc1ccc(Cc2nc3cc(C(=O)N4CCCC4)ccc3n2CC2CC2)cc1 | 14 nM | > 5000 nM | 6.2 nM | 51%
10 | CCNC(=O)c1ccc2c(c1)nc(Cc1ccc(OCC)cc1)n2CC1CC1 | 63 nM | > 5000 nM | 52 nM | 53%
11 | CCN(CC)C(=O)c1ccc2c(c1)nc(Cc1ccc(OC3CCCCC3)cc1)n2CCC(C)C | 526 nM | > 5000 nM |  | 
12 | CCN(CC)C(=O)c1ccc2c(c1)nc(Cc1ccc(OC(C)C)cc1)n2CCC(C)C | 4.5 nM | 4680 nM | 2.4 nM | 79%
13 | CCOc1ccc(Cc2nc3cc(C(=O)N(CC)CC)ccc3n2CC2CCOCC2)cc1 | 3.9 nM | 1210 nM | 1 nM | 89%
14 | CCOc1ccc(Cc2nc3cc(C(=O)N4CCCCC4)ccc3n2CC2CC2)cc1 | 6.9 nM | > 5000 nM | 3 nM | 45%
15 | CCOc1ccc(Cc2nc3cc(C(=O)N(CC)CC)ccc3n2CC2CC2)nc1 | 27 nM | > 5000 nM | 22 nM | 63%
16 | CCOc1ccc(Cc2nc3cc(N(C)C(=O)N(CC)CC)ccc3n2CC2CC2)cc1 | 5.9 nM | > 5000 nM | 2 nM | 48%
17 | CCOc1ccc(Cc2nc3cc(N(C)C(=O)N(C)C)ccc3n2CC2CC2)cc1 | 41 nM | > 5000 nM | 36 nM | 55%
18 | CCOc1ccc(Cc2nc3cc(C(=O)N(CC)CC)ccc3n2Cc2ccncc2)cc1 | 16 nM | > 5000 nM | 5 nM | 78%
19 | CCOc1ccc(Cc2nc3cc(C(=O)N(CC)CC)ccc3n2CC2CC2)cn1 |  | > 5000 nM |  | 
20 | CCOc1ccc(Cc2nc3cc(C(=O)N(CC)CC)ccc3n2Cc2cc[n+]([O-])cc2)cc1 | 588 nM | > 5000 nM |  | 
21 | CCOc1ccc(Cc2nc3cc(N(C)C(=O)c4cccs4)ccc3n2CC2CC2)cc1 | 5 nM | 2480 nM | 2.6 nM | 51%
22 | CCOc1ccc(Cc2nc3cc(C(=O)N(C)C4CCCCC4)ccc3n2CC2CC2)cc1 | 11 nM | > 5000 nM | 4.2 nM | 60%
23 | CCN(CC)C(=O)c1ccc2c(c1)nc(Cc1ccc(OCC(F)(F)F)cc1)n2CCC(C)C | 57 nM | > 5000 nM | 65 nM | 68%
24 | CCN(CC)C(=O)c1ccc2c(c1)nc(Cc1ccc(OC3CCC3)cc1)n2CCC(C)C | 44 nM | > 5000 nM | 24 nM | 73%

Row | Structure (SMILES) | Ki (Cannabinoid receptor 2 [1]) | Ki (Cannabinoid receptor 1) | EC50 (Cannabinoid receptor 2 [2]) | Emax (Cannabinoid receptor 2 [3])
25 | CCOc1ccc(Cc2nc3cc(C(=O)N(CC)CC)ccc3n2CCC(C)C)cc1 |  | > 5000 nM |  | 63%
26 | CCCN(CCC)C(=O)c1ccc2c(c1)nc(Cc1ccc(OCC)cc1)n2CC1CC1 | 2.8 nM | 2610 nM | 2 nM | 67%
27 | CCOc1ccc(Cc2nc3cc(N(C)C(=O)N4CCCCC4)ccc3n2CC2CC2)cc1 | 4 nM | 3480 nM | 3.3 nM | 60%
28 | CCN(CC)C(=O)c1ccc2c(c1)nc(Cc1ccc(O)cc1)n2CCC(C)C | 799 nM | > 5000 nM |  | 
29 | Cc1c(C(=O)c2cccc3ccccc23)c2cccc3c2n1[C@H](CN1CCOCC1)CO3 |  |  |  | 64%
30 | CCOc1ccc(Cc2nc3cc(C(=O)N(CC)CC)ccc3n2CC2CC2)cc1 | 4.1 nM | > 5000 nM | 2.1 nM | 68%
31 | CCOc1ccc(Cc2nc3cc(C(=O)N(CC)CC)ccc3n2CC2CCCCC2)cc1 | 3.7 nM | 110 nM | 0.52 nM | 79%
32 | CCN(CC)C(=O)c1ccc2c(c1)nc(Cc1ccc(OC3CCCC3)cc1)n2CCC(C)C | 43 nM | > 5000 nM | 18 nM | 83%
33 | CCOc1ccc(Cc2nc3cc(C(=O)N(CC)CC)ccc3n2CC2CCC2)cc1 | 1.6 nM | 3120 nM | 1.3 nM | 64%
34 | CCOc1ccc(C(O)c2nc3cc(C(=O)N(CC)CC)ccc3n2CCC(C)C)cc1 (configuration not stated) | 57 nM | > 5000 nM |  | 70%
35 | CCN(CC)C(=O)c1ccc2c(c1)nc(Cc1ccc(OC)cc1)n2CCC(C)C | 17 nM | > 5000 nM | 7.3 nM | 43%
36 | CCOc1ccc(Cc2nc3cc(C(=O)N(CC)CC)ccc3n2Cc2ccco2)cc1 | 11 nM | > 5000 nM | 3.3 nM | 78%
37 | CCOc1ccc(Cc2nc3cc(C(N)=O)ccc3n2CC2CC2)cc1 | > 5000 nM | > 5000 nM |  | 
38 | CCOc1ccc(Cc2nc3cc(C(=O)N(CC)CC)ccc3n2C[C@@H]2CCCO2)cc1 | 15 nM | > 5000 nM | 4.8 nM | 76%
39 | CCOc1ccc(Cc2nc3cc(NC(C)=O)ccc3n2CC2CC2)cc1 | > 5000 nM | > 5000 nM |  | 
40 | CCOc1ccc(Cc2nc3cc(N(C)C(=O)NC(C)C)ccc3n2CC2CC2)cc1 | 5.7 nM | > 5000 nM | 6.4 nM | 51%
41 | CCCN(C)C(=O)c1ccc2c(c1)nc(Cc1ccc(OCC)cc1)n2CC1CC1 | 7.6 nM | > 5000 nM | 3.2 nM | 54%
42 | CCOc1ccc(Cc2nc3cc(N(C)C(C)=O)ccc3n2CC2CC2)cc1 | 1350 nM | > 5000 nM |  | 
43 | CCOc1ccc(C(=O)c2nc3cc(C(=O)N(CC)CC)ccc3n2CCC(C)C)cc1 | 35 nM | > 5000 nM | 25 nM | 55%
44 | CCOc1ccc(Cc2nc3cc(N(C)C(=O)CC(C)C)ccc3n2CC2CC2)cc1 | 4 nM | > 5000 nM | 2.7 nM | 54%
45 | CCOc1ccc(Cc2nc3cc(C(=O)N(CC)CC)ccc3n2C[C@H]2CCCO2)cc1 | 23 nM | > 5000 nM | 8.3 nM | 62%
46 | CCOc1ccc(Cc2nc3cc(C(=O)N(CC(F)(F)F)CC(F)(F)F)ccc3n2CC2CC2)cc1 |  | 4530 nM | 2 nM | 51%
47 | CCOc1ccc(Cc2nc3cc(C(=O)N(CC)CC)ccc3n2CC2CCCC2)cc1 | 1 nM | 491 nM | 0.7 nM | 79%
